Series [1] concerns the target human CDK7 (Homo sapiens, UniProt P50613). Description: qSox-IVKA of immunoprecipitated CDK7. The class given is biochemical.
For series [2], the target named is pUL97-Flag/CDK7 (Homo sapiens, UniProt P50613). The series is described as follows: qSox-IVKA of coimmunoprecipitated pUL97-Flag/CDK7, pUL97-specific sensor peptide. It is filed as biochemical, HCMV / human. The following applies: 0.01 µM LDC4297.
For series [3], the target named is T1, vCDK/pUL97 (Human cytomegalovirus, UniProt P16788).
T1 sequence (P16788 1-707): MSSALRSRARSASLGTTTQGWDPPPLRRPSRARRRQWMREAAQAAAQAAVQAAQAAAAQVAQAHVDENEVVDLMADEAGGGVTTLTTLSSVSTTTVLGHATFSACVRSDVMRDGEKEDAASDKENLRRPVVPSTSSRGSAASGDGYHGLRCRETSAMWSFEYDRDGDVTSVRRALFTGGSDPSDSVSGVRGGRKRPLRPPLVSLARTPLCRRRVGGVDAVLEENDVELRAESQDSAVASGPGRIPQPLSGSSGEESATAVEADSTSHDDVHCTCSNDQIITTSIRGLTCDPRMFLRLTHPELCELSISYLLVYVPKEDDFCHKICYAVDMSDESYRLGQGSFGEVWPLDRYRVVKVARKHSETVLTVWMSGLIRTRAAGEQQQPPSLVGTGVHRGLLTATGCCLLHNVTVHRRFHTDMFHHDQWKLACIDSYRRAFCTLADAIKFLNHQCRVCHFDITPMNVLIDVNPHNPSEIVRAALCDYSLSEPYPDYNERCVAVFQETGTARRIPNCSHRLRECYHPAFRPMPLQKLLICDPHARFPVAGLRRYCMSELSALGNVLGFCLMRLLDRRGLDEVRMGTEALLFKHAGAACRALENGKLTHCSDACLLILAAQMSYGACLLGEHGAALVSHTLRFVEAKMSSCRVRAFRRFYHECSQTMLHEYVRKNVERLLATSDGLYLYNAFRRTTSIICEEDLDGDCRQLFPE
Description: qSox-IVKA of immunoprecipitated pUL97-Flag. It is filed as biochemical, HCMV.

Series [4] relates to CDK7 pSer164 and pThr170. The series is described as follows: Wb of CDK7 T-loop phosphorylation in HCMV AD169-infected HFFs. The class given is cell-based, human. The following applies: 0.35 µM MBV from 24 h p.i., harvested 3 d p.i., HCMV AD169 MOI 0.5. A digest of the protocol:
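HFFs in T75 flasks were infected 1 d after seeding with HCMV AD169, UL97 K355Δ kinase-dead mutant (MOI 0.5) or mock; inoculum was replaced after 90 min at 37°C. AD169-infected cells received 0.35 µM test compound or DMSO at 24 h p.i. Cells were harvested 3 d p.i. for SDS-PAGE/Wb with phosphosite-specific antibodies against CDK7 pSer164 and pThr170.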

The target of series [5] is T2, CDK7 + pUL97-Flag (Human cytomegalovirus, UniProt P16788).
T2 sequence (P16788 1-707): T1 sequence (P16788 1-707)
Description: qSox-IVKA of CDK7 + pUL97-Flag samples, CDK7-specific sensor peptide. It is filed as biochemical, human / HCMV. The following applies: 0.35 µM MBV. A digest of the protocol:
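293T cells were transfected with pUL97-Flag or empty vector. At 2 d p.t., CDK7 and/or pUL97-Flag were immunoprecipitated, with a mouse Fc pseudo-IP as control. Eluate in HEPES pH 7.5 enzyme buffer was added to a reaction mix (final 1.0 mM ATP, 10 mM MgCl2, 15 µM CDK7 Sox sensor peptide AQT0459). Fluorescence (Ex355/Em480) was read kinetically at 30°C for about 80 min, in triplicate. Fc/empty-vector background was subtracted and Wb normalization factors applied. Combined-IP activity was related to CDK7 single IP, or pUL97-only activity was subtracted. 0.35 µM test compound or DMSO was added to combined samples. Data are from one representative biological replicate.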

Series [6] deals with HCMV-infected TEV-1 cells (cyclin H mRNA). Description: cyclin H mRNA levels by one-step RT-qPCR in HCMV Merlin-infected TEV-1 cells. The class given is cell-based, human. The following applies: 1 µM MBV, HCMV Merlin MOI 0.5. (Real-time PCR tracks product formation cycle by cycle.)
Series [7] relates to HCMV-infected HFFs (cyclin H mRNA). The series is described as follows: cyclin H mRNA levels by one-step RT-qPCR in HCMV Merlin-infected HFFs. It is filed as cell-based, human. The following applies: 1 µM MBV, HCMV Merlin MOI 0.5, 7 d p.i.

human CDK7, sequence (P50613 whole entry): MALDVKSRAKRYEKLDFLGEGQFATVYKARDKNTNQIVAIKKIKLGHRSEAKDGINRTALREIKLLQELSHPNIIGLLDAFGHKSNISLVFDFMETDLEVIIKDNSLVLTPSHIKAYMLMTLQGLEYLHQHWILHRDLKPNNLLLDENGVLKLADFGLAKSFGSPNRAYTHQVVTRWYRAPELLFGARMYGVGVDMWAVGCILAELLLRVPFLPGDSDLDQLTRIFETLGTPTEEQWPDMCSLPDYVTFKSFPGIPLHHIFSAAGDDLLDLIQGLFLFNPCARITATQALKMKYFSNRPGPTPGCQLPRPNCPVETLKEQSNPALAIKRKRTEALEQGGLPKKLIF
human CDK7, sequence (P51946 whole entry partner): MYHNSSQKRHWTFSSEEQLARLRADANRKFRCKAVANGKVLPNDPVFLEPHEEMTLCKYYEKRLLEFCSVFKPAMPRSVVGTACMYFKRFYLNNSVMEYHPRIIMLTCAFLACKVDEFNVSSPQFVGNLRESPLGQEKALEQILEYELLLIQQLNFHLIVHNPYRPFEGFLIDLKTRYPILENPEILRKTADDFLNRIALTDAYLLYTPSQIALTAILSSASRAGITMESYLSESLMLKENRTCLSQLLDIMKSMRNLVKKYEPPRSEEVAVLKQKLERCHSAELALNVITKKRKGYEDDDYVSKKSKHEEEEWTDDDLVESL
human CDK7, sequence (P51948 whole entry partner): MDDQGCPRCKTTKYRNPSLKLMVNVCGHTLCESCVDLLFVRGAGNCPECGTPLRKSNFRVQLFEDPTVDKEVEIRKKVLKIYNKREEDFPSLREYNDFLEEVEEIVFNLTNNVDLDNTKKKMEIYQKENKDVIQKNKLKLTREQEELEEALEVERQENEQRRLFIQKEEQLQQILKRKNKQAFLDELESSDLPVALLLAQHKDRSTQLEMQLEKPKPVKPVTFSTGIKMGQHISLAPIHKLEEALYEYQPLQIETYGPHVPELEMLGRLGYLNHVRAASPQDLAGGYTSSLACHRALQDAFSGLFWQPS
pUL97-Flag/CDK7, sequence (P50613 whole entry): as the sequence (P50613 whole entry) above
pUL97-Flag/CDK7, sequence (P51946 whole entry partner): as the sequence (P51946 whole entry partner) above
pUL97-Flag/CDK7, sequence (P51948 whole entry partner): as the sequence (P51948 whole entry partner) above

Regarding `CC(C)c1cnn2c(NCc3ccccc3-n3cccn3)nc(OC3CCCNC3)nc12` (stereo not shown) [LDC4297], the “effect on CDK7 activity” value in series [1] (applied concentration of LDC4297 in the IVKA (5 µM)) is on record as “completely blocked CDK7 activity”. In series [2], the “change in pUL97 activity upon inhibition of CDK7” value is listed as “no change in pUL97 activity”. Further, the “inhibitory effect on pUL97 activity” value in series [3] (5 µM LDC4297) is recorded as “did not affect pUL97 kinase activity”.
For `CC(C)Nc1nc2cc(Cl)c(Cl)cc2n1[C@H]1O[C@@H](CO)[C@H](O)[C@@H]1O` [MBV, maribavir], in series [1] (0.35 µM MBV), the “effect on CDK7 activity” value is “not inhibited”. Besides, the “CDK7 phosphomarkers pSer164 and pThr170” value in series [4] is on record as “modest increase”. Besides, the “pUL97-mediated increased CDK7 kinase activity (trans-stimulation)” value in series [5] was “abolished”. Moreover, the “reduction of the HCMV-induced increase of cyclin H mRNA levels” value worked out at 68% in series [6] and 28% in series [7]. Besides, the “pUL97 kinase activity reduced to” value in series [3] (0.35 µM) amounted to 50%.
Turning to “recombinant cyclin H: recombinant human cyclin H, full-length, GST-tag, expressed in insect cells (ABIN6699744)”, the “increase of in vitro kinase activity of pUL97” value in series [3] (exogenous addition of 100 nM recombinant cyclin H) is given as 31.5%.

Source of the values: article PMC10445456 (Virus Research, 2023).
